Measured values as given in ChEMBL document CHEMBL4304758, “Development of Peptide-Based Sirtuin Defatty-Acylase Inhibitors Identified by the Fluorescence Probe, SFP3, That Can Efficiently Measure Defatty-Acylase Activity of Sirtuin” (J Med Chem, 2019).
Non-standard residues stand in square brackets, D forms with d. Residues, ends and D or L forms follow the SMILES beside them. *: point of attachment. Phenylacetyl(4-E-phenylazo) = O=C(Cc1ccc(/N=N/c2ccccc2)cc1)*; Lys(thiomyristoyl) = CCCCCCCCCCCCCC(=S)NCCCC[C@H](N)C(=O)O; X5 = CCN(CC)c1ccc(/N=N/c2ccc(CC(=O)*)cc2)cc1; X3 = CN(C)c1ccc(/N=N/c2ccc(CCC(=O)*)cc2)cc1; X4 = CN(C)c1ccc(/N=N/c2ccc(CC(=O)*)cc2)cc1; X2 = CN(C)c1ccc(/N=N/c2ccc(C(=O)*)cc2)cc1; X1 = O=C(Cc1ccc(/N=N/c2ccc(O)cc2)cc1)*

Columns and labels:
[1] = target: T1, NAD-dependent protein deacetylase sirtuin-1 (Homo sapiens, UniProt Q96EB6); assay: Inhibition of recombinant human C-terminal His6-tagged SIRT1 (Met1 to Ser747 residues) defatty-acylase activity expressed in Escherichia coli using SFP3 as substrate measured at 5 mins interval for 60 mins in presence of NAD+ by fluorescence assay
T1 sequence (Q96EB6 whole entry): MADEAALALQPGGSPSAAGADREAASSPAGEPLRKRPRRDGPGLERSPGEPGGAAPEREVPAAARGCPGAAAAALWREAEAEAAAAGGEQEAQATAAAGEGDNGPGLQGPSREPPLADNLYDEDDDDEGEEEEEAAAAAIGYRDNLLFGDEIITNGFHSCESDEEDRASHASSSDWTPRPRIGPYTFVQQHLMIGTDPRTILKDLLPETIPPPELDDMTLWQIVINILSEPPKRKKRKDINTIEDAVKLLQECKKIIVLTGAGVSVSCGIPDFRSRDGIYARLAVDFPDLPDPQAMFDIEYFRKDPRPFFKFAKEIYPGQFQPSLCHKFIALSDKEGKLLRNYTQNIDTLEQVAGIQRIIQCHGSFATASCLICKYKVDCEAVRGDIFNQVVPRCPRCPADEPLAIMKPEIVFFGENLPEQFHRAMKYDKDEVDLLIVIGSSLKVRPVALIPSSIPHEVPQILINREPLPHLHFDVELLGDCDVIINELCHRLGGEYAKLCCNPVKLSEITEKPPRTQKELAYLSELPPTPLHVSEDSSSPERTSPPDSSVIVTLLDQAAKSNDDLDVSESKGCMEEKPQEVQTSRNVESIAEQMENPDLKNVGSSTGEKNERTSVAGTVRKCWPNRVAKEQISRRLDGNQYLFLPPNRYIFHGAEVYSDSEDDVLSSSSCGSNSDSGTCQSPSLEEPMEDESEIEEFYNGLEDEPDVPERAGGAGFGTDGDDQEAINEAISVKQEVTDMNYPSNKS

[2] = target: T1, NAD-dependent protein deacetylase sirtuin-1; assay: Inhibition of recombinant human C-terminal His6-tagged SIRT1 (Met1 to Ser747 residues) demyristoylase activity expressed in Escherichia coli using p53(Myr)-AMC as substrate measured after 3 hrs in presence of NAD+ and trypsin by fluorescence assay
Outline: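 SIRT1 at 14 nM final with 50 μM p53(Myr)-AMC and 500 μM NAD⁺ in Tris-HCl pH 8.0/NaCl/DTT/Triton buffer, 0.5% DMSO, 3 h at room temperature. Trypsin (100 nM final) plus nicotinamide (1 mM final) then added. Fluorescence Ex 355/Em 460 nm read every 5 min for 20 min at 37 °C. n = 3.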

[3] = target: T2, NAD-dependent protein deacetylase sirtuin-2 (Homo sapiens, UniProt Q8IXJ6); assay: Inhibition of recombinant human SIRT2 deacylation activity using Fluor de Lys Sirt2 as substrate measured at 5 mins interval for 30 mins in presence of NAD+ by fluorescence assay
T2 sequence (Q8IXJ6 whole entry): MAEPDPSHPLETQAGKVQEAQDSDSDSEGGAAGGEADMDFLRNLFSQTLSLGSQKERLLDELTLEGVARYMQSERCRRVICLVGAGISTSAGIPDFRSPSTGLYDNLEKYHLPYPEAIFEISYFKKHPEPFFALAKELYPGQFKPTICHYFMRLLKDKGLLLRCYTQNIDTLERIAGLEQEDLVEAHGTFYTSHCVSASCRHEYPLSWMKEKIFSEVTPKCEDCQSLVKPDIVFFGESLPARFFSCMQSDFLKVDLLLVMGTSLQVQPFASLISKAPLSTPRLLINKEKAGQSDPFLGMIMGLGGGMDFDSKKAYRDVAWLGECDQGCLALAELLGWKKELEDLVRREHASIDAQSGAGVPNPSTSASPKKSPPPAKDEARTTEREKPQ

[4] = target: T2, NAD-dependent protein deacetylase sirtuin-2; assay: Inhibition of recombinant human SIRT2 demyristoylase activity using p53(Myr)-AMC as substrate measured after 3 hrs in presence of NAD+ and trypsin by fluorescence assay
[5] = target: T2, NAD-dependent protein deacetylase sirtuin-2; assay: Inhibition of recombinant human SIRT2 defatty-acylase activity using SFP3 as substrate measured at 5 mins interval for 60 mins in presence of NAD+ by fluorescence assay
[6] = target: T3, NAD-dependent protein deacetylase sirtuin-3, mitochondrial (Homo sapiens, UniProt Q9NTG7); assay: Inhibition of recombinant human SIRT3 (118 to 399 residues) defatty-acylase activity expressed in Escherichia coli using SFP3 as substrate measured at 5 mins interval for 60 mins in presence of NAD+ by fluorescence assay
T3 sequence (Q9NTG7 whole entry): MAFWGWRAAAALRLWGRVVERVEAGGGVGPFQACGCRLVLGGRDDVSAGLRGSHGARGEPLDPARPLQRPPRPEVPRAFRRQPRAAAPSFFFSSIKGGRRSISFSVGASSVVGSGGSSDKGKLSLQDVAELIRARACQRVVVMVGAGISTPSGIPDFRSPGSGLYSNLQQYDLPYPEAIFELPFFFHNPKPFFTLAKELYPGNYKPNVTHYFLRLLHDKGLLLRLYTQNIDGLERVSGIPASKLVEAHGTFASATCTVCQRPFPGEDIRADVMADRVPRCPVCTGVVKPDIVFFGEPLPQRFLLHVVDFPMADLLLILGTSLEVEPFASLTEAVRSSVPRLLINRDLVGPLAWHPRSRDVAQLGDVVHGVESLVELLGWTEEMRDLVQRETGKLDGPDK

[7] = target: T3, NAD-dependent protein deacetylase sirtuin-3, mitochondrial; assay: Inhibition of recombinant human SIRT3 (118 to 399 residues) demyristoylase activity expressed in Escherichia coli using p53(Myr)-AMC as substrate measured after 3 hrs in presence of NAD+ and trypsin by fluorescence assay
[8] = target: NAD-dependent protein deacylase sirtuin-6 (Homo sapiens, UniProt Q8N6T7); assay: Inhibition of recombinant human N-terminal polyhis-tagged SIRT6 (1 to 355 residues) defatty-acylase activity expressed in Escherichia coli using SFP3 as substrate measured at 5 mins interval for 60 mins in presence of NAD+ by fluorescence assay
Outline: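 SIRT6 at 48 nM final with 2.5 μM SFP3 and 500 μM NAD⁺ in Tris-HCl pH 8.0 buffer with 150 mM NaCl, 1 mM DTT, 0.05% Triton X-100, final 0.2% DMSO. Enzyme added last. Fluorescence Ex 485/Em 535 nm read every 5 min for 60 min at 37 °C.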

[9] = system: SIRT2; assay: Stability of the compound in SIRT assay buffer assessed as parent compound remaining at 20 uM measured after 4 hrs in presence of recombinant human SIRT2 and NAD+ by HPLC analysis; type: physicochemical; settings: read-out: Stability
Outline: (§1)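 Compound at 20 μM final (0.2% DMSO) with 350 nM SIRT2 and 500 μM NAD⁺ at 37 °C in buffer I: 50 mM Tris-HCl pH 8.0, 150 mM NaCl, 1 mM DTT, 0.05% Triton X-100. Aliquots taken at 0 and 4 h. Reversed-phase HPLC, TFA water/acetonitrile gradient. Detection at 510, 350 or 254 nm depending on compound.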

[10] = target: T2, NAD-dependent protein deacetylase sirtuin-2; assay: Drug metabolism assessed as recombinant human SIRT2-mediated deacylation by measuring dabcyl formation at 20 uM measured up to 4 hrs in presence of NAD+ by HPLC analysis; type: ADME; outline: as §1
[11] = target: T2, NAD-dependent protein deacetylase sirtuin-2; assay: Drug metabolism assessed as recombinant human SIRT2-mediated deacylation by measuring dabcyl-PH formation at 20 uM measured up to 4 hrs in presence of NAD+ by HPLC analysis; type: ADME; outline: as §1

NAD-dependent protein deacylase sirtuin-6, sequence (Q8N6T7 whole entry, the tested form may be a part): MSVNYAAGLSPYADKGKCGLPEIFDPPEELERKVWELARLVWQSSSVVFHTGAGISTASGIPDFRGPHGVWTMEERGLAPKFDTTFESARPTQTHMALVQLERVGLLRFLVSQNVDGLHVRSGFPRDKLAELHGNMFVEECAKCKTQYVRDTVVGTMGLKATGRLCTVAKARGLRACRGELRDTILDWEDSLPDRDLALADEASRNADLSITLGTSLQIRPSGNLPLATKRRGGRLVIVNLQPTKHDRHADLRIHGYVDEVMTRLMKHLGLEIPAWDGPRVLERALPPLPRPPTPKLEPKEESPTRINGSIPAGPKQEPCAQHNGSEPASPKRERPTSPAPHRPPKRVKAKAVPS

Row | SMILES | IC50 [1] [nM] | IC50 [2] [nM] | IC50 [3] [nM] | IC50 [4] [nM] | IC50 [5] [nM] | IC50 [6] [nM] | IC50 [7] [nM] | IC50 [8] [nM] | remaining at 4 h, 20 µM [9] [%] | Drug metabolism [10] | Drug metabolism [11]
1 | CC[C@H](C)[C@H](NC(=O)[C@H](CCCNC(=N)N)NC(C)=O)C(=O)N[C@@H](CCCCNC(=O)Cc1ccc(/N=N/c2ccccc2)cc1)C(=O)N[C@@H](CCCNC(=N)N)C(=O)N[C@@H](Cc1ccc(O)cc1)C(N)=O (Ac-RIK(Phenylacetyl(4-E-phenylazo))RY-NH2) | 48 | 71 | 180 | 51 | 19 | 77 | 340 |  |  |  | 
2 | C[C@H](NC(=O)[C@H](CCCCNC(=O)Cc1ccc(/N=N/c2ccc(O)cc2)cc1)NC(=O)OCc1ccccc1)C(N)=O |  |  | 190 |  | > 2000 |  |  |  |  |  | 
3 | CC[C@H](C)[C@H](NC(=O)[C@@H](NC(=O)[C@H](CCCCNC(=O)Cc1ccc(/N=N/c2ccccc2)cc1)NC(=O)[C@H](CC(=O)O)NC(=O)[C@H](CO)NC(C)=O)[C@@H](C)O)C(N)=O (Ac-SDK(Phenylacetyl(4-E-phenylazo))TI-NH2) | > 2000 |  | 580 | > 2000 | 1500 | > 2000 |  |  |  |  | 
4 | CC[C@H](C)[C@H](NC(=O)[C@H](CCCCNC(=O)Cc1ccc(/N=N/c2ccccc2)cc1)NC(=O)[C@@H](NC(C)=O)C(C)C)C(=O)N[C@@H](CCCCN)C(=O)N[C@@H](CCCCN)C(N)=O (Ac-VK(Phenylacetyl(4-E-phenylazo))IKK-NH2) | 1400 | 430 | 120 | 520 | 120 |  |  |  |  |  | 
5 | CC[C@H](C)[C@H](NC(=O)[C@@H](NC(=O)[C@H](CCCCNC(=O)c1ccc(/N=N/c2ccc(N(C)C)cc2)cc1)NC(=O)[C@H](CC(=O)O)NC(=O)[C@H](CO)NC(C)=O)[C@@H](C)O)C(N)=O (Ac-SDK(X2)TI-NH2) | > 2000 |  | 1200 | > 2000 | > 2000 | > 2000 |  |  |  |  | 
6 | Cc1cc(C)nc(SCC(=O)Nc2ncc(Cc3cccc4ccccc34)s2)n1 | > 10000 | > 10000 |  |  |  |  |  |  |  |  | 
7 | CC[C@H](C)[C@H](NC(=O)[C@H](CCCNC(=N)N)NC(C)=O)C(=O)N[C@@H](CCCCNC(=O)Cc1ccc(/N=N/c2ccc(N(CC)CC)cc2)cc1)C(=O)N[C@@H](CCCNC(=N)N)C(=O)N[C@@H](Cc1ccc(O)cc1)C(N)=O (Ac-RIK(X5)RY-NH2) | 1100 | 140 | 260 | 190 | 68 | 180 | 480 |  |  |  | 
8 | CCCCCCCCCCCCCC(=S)NCCCC[C@H](NC(=O)[C@@H](NC(=O)[C@H](CCCNC(=N)N)NC(C)=O)[C@@H](C)CC)C(=O)N[C@@H](CCCNC(=N)N)C(=O)N[C@@H](Cc1ccc(O)cc1)C(N)=O (Ac-RI[Lys(thiomyristoyl)]RY-NH2) | 330 | 26 | 110 | 44 | 22 | 46 | 130 | 250 |  |  | 
9 | CC[C@H](C)[C@H](NC(=O)[C@H](CCCNC(=N)N)NC(C)=O)C(=O)N[C@@H](CCCCNC(=O)Cc1ccc(/N=N/c2ccc(N(C)C)cc2)cc1)C(=O)N[C@@H](CCCNC(=N)N)C(=O)N[C@@H](Cc1ccc(O)cc1)C(N)=O (Ac-RIK(X4)RY-NH2) | 400 | 98 | 170 | 130 | 36 | 110 | 330 |  | > 99 |  | 
10 | C[C@H](NC(=O)[C@H](CCCCNC(=O)Cc1ccc(/N=N/c2ccc(OCc3ccccc3)cc2)cc1)NC(=O)OCc1ccccc1)C(N)=O |  |  | 190 |  | > 2000 |  |  |  |  |  | 
11 | CC[C@H](C)[C@H](NC(C)=O)C(=O)N[C@@H](CCCCNC(=O)Cc1ccc(/N=N/c2ccccc2)cc1)C(=O)N[C@@H](CCCNC(=N)N)C(N)=O | 270 | 84 | 110 | 250 | 63 |  |  |  |  |  | 
12 | CC[C@H](C)[C@H](NC(=O)[C@H](CCCNC(=N)N)NC(C)=O)C(=O)N[C@@H](CCCCNC(=O)Cc1ccc(/N=N/c2ccc(O)cc2)cc1)C(=O)N[C@@H](CCCNC(=N)N)C(=O)N[C@@H](Cc1ccc(O)cc1)C(N)=O (Ac-RIK(X1)RY-NH2) | 120 | 50 | 110 | 44 | 19 | 55 | 190 |  |  |  | 
13 | C[C@H](NC(=O)[C@H](CCCCNC(=O)Cc1ccc(/N=N/c2ccc(OCCc3ccccc3)cc2)cc1)NC(=O)OCc1ccccc1)C(N)=O | > 2000 |  | 400 | > 2000 | > 2000 | > 2000 |  |  |  |  | 
14 | CC[C@H](C)[C@H](NC(=O)[C@H](CCCNC(=N)N)NC(C)=O)C(=O)N[C@@H](CCCCNC(=O)c1ccc(/N=N/c2ccc(N(C)C)cc2)cc1)C(=O)N[C@@H](CCCNC(=N)N)C(=O)N[C@@H](Cc1ccc(O)cc1)C(N)=O (Ac-RIK(X2)RY-NH2) | > 2000 |  | 1600 | 1600 | 430 | 770 |  |  |  | Metabolite_Detected | 
15 | CC[C@H](C)[C@H](NC(=O)[C@H](CCCNC(=N)N)NC(C)=O)C(=O)N[C@@H](CCCCNC(=O)CCc1ccc(/N=N/c2ccc(N(C)C)cc2)cc1)C(=O)N[C@@H](CCCNC(=N)N)C(=O)N[C@@H](Cc1ccc(O)cc1)C(N)=O (Ac-RIK(X3)RY-NH2) | 1700 |  | 1100 | > 2000 | 300 | 1500 |  |  |  |  | Metabolite_Detected
16 | CCCCCCCCCCCCCC(=O)NCCCC[C@H](NC(=O)OCc1ccccc1)C(=O)Nc1ccccc1 |  |  | > 1000 |  | > 2000 |  |  |  |  |  | 
